Source: ChEMBL document CHEMBL1137710, “Synthesis and in vitro antitumor activity of new quinoxaline derivatives” (2009)

Columns and labels:
Format in all cases: functional
IGROV-1 = assay: Growth inhibition of human IGROV1 cells after 48 hrs by sulforhodamine B assay; conditions: IGROV-1, 48 h
Procedure, shortened: (§1)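 NCI 60-human-tumor-cell-line panel, with compounds tested over a 5-log dose range. Values are taken from dose-response curves as log10 molar concentrations: GI50 is 50% net growth inhibition, TGI is total growth inhibition, and LC50 is 50% net cell death.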

786-0 = assay: Growth inhibition of human 786-0 cells after 48 hrs by sulforhodamine B assay; conditions: 786-0, 48 h; procedure, shortened: as §1
HOP-62 = assay: Growth inhibition of human HOP62 cells after 48 hrs by sulforhodamine B assay; conditions: HOP-62, 48 h; procedure, shortened: as §1
MCF7 [1] = assay: Anticancer activity against human MCF7 cells assessed as cell growth at 100 uM after 48 hrs by sulforhodamine B assay; conditions: MCF7, 48 h, read-out: Activity
M14 = assay: Growth inhibition of human M14 cells after 48 hrs by sulforhodamine B assay; conditions: M14, 48 h; procedure, shortened: as §1
MCF7 [2] = assay: Growth inhibition of human MCF7 cells after 48 hrs by sulforhodamine B assay; conditions: MCF7, 48 h; procedure, shortened: as §1
U-251 = assay: Growth inhibition of human U251 cells after 48 hrs by sulforhodamine B assay; conditions: U-251, 48 h
Procedure, shortened: (§2)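 Run in the NCI 60-human-tumour-cell-line panel, tested over a 5-log dose range. Dose–response curves gave three values per cell line, each as a log10 molar concentration: GI50 (50% inhibition of net cell growth), TGI (total inhibition of net growth) and LC50 (50% net cell death). The mean graph midpoint is the arithmetic mean over all lines, with insensitive lines entered at the highest concentration tested.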

NCI-H322M = assay: Growth inhibition of human NCI-H322M cells after 48 hrs by sulforhodamine B assay; procedure, shortened: as §1
UO-31 = assay: Growth inhibition of human UO31 cells after 48 hrs by sulforhodamine B assay; conditions: UO-31, 48 h; procedure, shortened: as §2
OVCAR-8 = assay: Growth inhibition of human OVCAR8 cells after 48 hrs by sulforhodamine B assay; conditions: OVCAR-8, 48 h; procedure, shortened: as §1
MDA-MB-435 = assay: Growth inhibition of human MDA-MB-435 cells after 48 hrs by sulforhodamine B assay; conditions: MDA-MB-435, 48 h; procedure, shortened: as §1
HL-60(TB) = assay: Growth inhibition of human HL-60(TB) cells after 48 hrs by sulforhodamine B assay; conditions: HL-60, 48 h
Procedure, shortened: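 Tested only on compounds active in a three-line prescreen, in the NCI 60-human-tumour-cell-line panel over a 5-log dose range. Values come from dose–response curves as log10 molar GI50, the concentration inhibiting 50% net cell growth. Log10 TGI (total growth inhibition) and log10 LC50 (50% net cell death) were derived too. Mean graph midpoints include insensitive lines at the highest concentration tested.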

NCI-H460 = assay: Anticancer activity against human NCI-H460 cells assessed as cell growth at 100 uM after 48 hrs by sulforhodamine B assay; conditions: NCI-H460, 48 h, read-out: Activity
K562 = assay: Growth inhibition of human K562 cells after 48 hrs by sulforhodamine B assay; conditions: K562, 48 h; procedure, shortened: as §1
LOX IMVI = assay: Growth inhibition of human LOXIMVI cells after 48 hrs by sulforhodamine B assay; procedure, shortened: as §1
NCI/ADR-RES = assay: Growth inhibition of human NCI/ADR-RES cells after 48 hrs by sulforhodamine B assay; procedure, shortened: as §1
[3] = Growth inhibition of human […] cells after 48 hrs by sulforhodamine B assay; procedure, shortened: as §1
[4] = Growth inhibition of human Hs 578T cells after 48 hrs by sulforhodamine B assay; procedure, shortened: as §1
SNB-19 = assay: Growth inhibition of human SNB19 cells after 48 hrs by sulforhodamine B assay; conditions: SNB-19, 48 h; procedure, shortened: as §2
OVCAR-3 = assay: Growth inhibition of human OVCAR-3 cells after 48 hrs by sulforhodamine B assay; conditions: OVCAR-3, 48 h; procedure, shortened: as §1
OVCAR-4 = assay: Growth inhibition of human OVCAR4 cells after 48 hrs by sulforhodamine B assay; conditions: OVCAR-4, 48 h; procedure, shortened: as §1
SW-620 = assay: Growth inhibition of human SW620 cells after 48 hrs by sulforhodamine B assay; conditions: SW-620, 48 h; procedure, shortened: as §2
NCI-H522 = assay: Growth inhibition of human NCI-H522 cells after 48 hrs by sulforhodamine B assay; conditions: NCI-H522, 48 h; procedure, shortened: as §1
SF-268 [5] = assay: Anticancer activity against human SF268 cells assessed as cell growth at 100 uM after 48 hrs by sulforhodamine B assay; conditions: SF-268, 48 h, read-out: Activity
PC-3 = assay: Growth inhibition of human PC3 cells after 48 hrs by sulforhodamine B assay; conditions: PC-3, 48 h; procedure, shortened: as §1
SF-268 [6] = assay: Growth inhibition of human SF268 cells after 48 hrs by sulforhodamine B assay; conditions: SF-268, 48 h; procedure, shortened: as §1
CAKI-1 = assay: Growth inhibition of human Caki1 cells after 48 hrs by sulforhodamine B assay; conditions: CAKI-1, 48 h; procedure, shortened: as §1
UACC-62 = assay: Growth inhibition of human UACC62 cells after 48 hrs by sulforhodamine B assay; conditions: UACC-62, 48 h; procedure, shortened: as §2
SK-MEL-28 = assay: Growth inhibition of human SK-MEL-28 cells after 48 hrs by sulforhodamine B assay; conditions: SK-MEL-28, 48 h; procedure, shortened: as §1
[7] = read-out: pLC50 (the source's name) (converted)

Nc1cc(N)c2nc(-c3ccccc3)c(Oc3ccc(F)cc3)nc2c1
GI50 (IGROV-1): 28.2 µM
CC50 (IGROV-1; [7]): > 100 µM
TGI (IGROV-1; read-out: pTGI (converted)): > 100 µM
GI50 (786-0): 15.5 µM
CC50 (786-0; [7]): 75.9 µM
TGI (786-0; read-out: pTGI (converted)): 34.7 µM
GI50 (HOP-62): 21.4 µM
LC50 (HOP-62): > 100 µM
TGI (HOP-62; read-out: pTGI (converted)): 49 µM
growth at 100 µM (MCF7 [1]): 2%
GI50 (M14): 17 µM
CC50 (M14; [7]): > 100 µM
TGI (M14; read-out: pTGI (converted)): 44.7 µM
GI50 (MCF7 [2]): 20.4 µM
CC50 (MCF7 [2]; [7]): > 100 µM
TGI (MCF7 [2]; read-out: pTGI (converted)): > 100 µM
GI50 (U-251): 23.4 µM
LC50 (50% net cell kill) (U-251): > 100 µM
TGI (U-251; read-out: pTGI (converted)): 79.4 µM
GI50 (NCI-H322M): 17 µM
LC50 (NCI-H322M): 81.3 µM
TGI (NCI-H322M; read-out: pTGI (converted)): 37.2 µM
GI50 (UO-31): 13.5 µM
CC50 (UO-31; [7]): > 100 µM
TGI (UO-31; read-out: pTGI (converted)): 45.7 µM
GI50 (OVCAR-8): 22.4 µM
CC50 (OVCAR-8; [7]): 100 µM
TGI (OVCAR-8; read-out: pTGI (converted)): 47.9 µM
GI50 (MDA-MB-435): 15.8 µM
CC50 (MDA-MB-435; [7]): 67.6 µM
TGI (MDA-MB-435; read-out: pTGI (converted)): 32.4 µM
GI50 (HL-60(TB)): 18.6 µM
LC50 (HL-60(TB)): > 100 µM
TGI (HL-60(TB); read-out: pTGI (converted)): 64.6 µM
growth at 100 µM (NCI-H460): 0%
GI50 (K562): 11 µM
LC50 (K562): > 100 µM
TGI (K562; read-out: pTGI (converted)): > 100 µM
GI50 (LOX IMVI): 43.7 µM
LC50 (LOX IMVI): > 100 µM
TGI (LOX IMVI; read-out: pTGI (converted)): > 100 µM
GI50 (NCI/ADR-RES): 18.2 µM
CC50 (NCI/ADR-RES; [7]): 70.8 µM
TGI (NCI/ADR-RES; read-out: pTGI (converted)): 36.3 µM
GI50 [3]: 12.3 µM
LC50 [3]: > 100 µM
TGI ([3]; read-out: pTGI (converted)): 46.8 µM
GI50 [4]: 20 µM
CC50 [4, 7]: > 100 µM
TGI ([4]; read-out: pTGI (converted)): 53.7 µM
GI50 (SNB-19): 17.4 µM
LC50 (SNB-19): 66.1 µM
TGI (SNB-19; read-out: pTGI (converted)): 33.9 µM
GI50 (OVCAR-3): 15.5 µM
CC50 (OVCAR-3; [7]): > 100 µM
TGI (OVCAR-3; read-out: pTGI (converted)): 41.7 µM
GI50 (OVCAR-4): 8.32 µM
CC50 (OVCAR-4; [7]): > 100 µM
TGI (OVCAR-4; read-out: pTGI (converted)): 35.5 µM
GI50 (SW-620): 19.5 µM
CC50 (SW-620; [7]): > 100 µM
TGI (SW-620; read-out: pTGI (converted)): 50.1 µM
GI50 (NCI-H522): 64.6 µM
LC50 (NCI-H522): > 100 µM
TGI (NCI-H522; read-out: pTGI (converted)): > 100 µM
growth at 100 µM (SF-268 [5]): 6%
GI50 (PC-3): 8.32 µM
CC50 (PC-3; [7]): 83.2 µM
TGI (PC-3; read-out: pTGI (converted)): 27.5 µM
GI50 (SF-268 [6]): 13.8 µM
LC50 (SF-268 [6]): > 100 µM
TGI (SF-268 [6]; read-out: pTGI (converted)): 47.9 µM
GI50 (CAKI-1): 11.2 µM
CC50 (CAKI-1; [7]): 53.7 µM
TGI (CAKI-1; read-out: pTGI (converted)): 24.5 µM
GI50 (UACC-62): 15.8 µM
CC50 (UACC-62; [7]): 69.2 µM
TGI (UACC-62; read-out: pTGI (converted)): 33.1 µM
GI50 (SK-MEL-28): 19.5 µM
CC50 (SK-MEL-28; [7]): > 100 µM
TGI (SK-MEL-28; read-out: pTGI (converted)): 46.8 µM
